{"source": "ChEMBL document CHEMBL1124291", "about": "“New actinomycin D analogues as superior chemotherapeutic agents against primary and advanced colon tumors and colon xenografts in nude mice” (J Med Chem, 1988)", "key": {"HT-29 [1]": {"tested_on": "HT-29", "test": "50% inhibition of incorporationf precursor [3H]thymidine into DNA HT-29 cell lines", "assay_type": "functional, cell-based", "details": "Homo sapiens, HT-29, 2 h", "how_it_was_run": "(§1)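 HT-29 colon carcinoma monolayers, 10^4 cells per well, five wells per concentration. Drug exposure lasted 2 h, with [³H]thymidine and [2-¹⁴C]uridine (0.5 μCi each) added for the last hour. Cells were washed, trypsinized, counted and precipitated onto glass-fiber filters with 10% TCA. Acid-precipitable radioactivity was measured. IC50 is the concentration inhibiting 50% of incorporation; data are averages of replicate experiments.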"}, "B16 [2]": {"tested_on": "B16", "test": "in vivo Antitumor activity against B16 melanoma cells at dose 300 ug/Kg /inj measured as mean survival time (MST)", "assay_type": "functional, Mus musculus", "how_it_was_run": "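B16 melanoma implanted ip on day 0 as 0.2 mL of a 1:5 (weight/volume) brei, in groups of nine BDF₁ mice; drugs given ip. MST is the median survival time in days, with the range of days of death of individual animals; % ILS is percent increase in life span, with survivors on day 65 over total injected.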"}, "HT-29 [3]": {"tested_on": "HT-29", "test": "50% inhibition of incorporationf precursor [3H]thymidine into RNA HT-29 cell lines", "assay_type": "functional, cell-based", "details": "Homo sapiens, HT-29, 2 h; in the assay text read “[14C]uridine” for “[3H]thymidine”", "how_it_was_run": "as §1"}, "B16 [4]": {"tested_on": "B16", "test": "In vivo antitumor activity against B16 melanoma cells at a optimal dose measured as %ILS (%increase life span) at a dose 300 micro g/Kg/inj", "assay_type": "functional, Mus musculus", "how_it_was_run": "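BDF1 mice in groups of nine were implanted ip on day 0 with 0.2 mL of 1:5 (w/v) B16 melanoma brei; drugs were given ip. Survival is reported as median survival time in days with range, and as %ILS, with survivors counted on day 65 out of total injected.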"}, "Rattus norvegicus [5]": {"species_on_record": "Rattus norvegicus", "test": "The formation of adrenochrome from epinephrine in the presence of SOD(super oxide dismutase); + denotes ' Inhibited'", "assay_type": "functional", "how_it_was_run": "(§2)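 Drug-stimulated superoxide generation with rat liver microsomal enzymes and NADPH as cofactor. NADPH oxidation was read at 340 nm. Adrenochrome formed from epinephrine was read at 480 nm, with or without superoxide dismutase. % stimulation = [(drug-stimulated rate − basal rate)/basal rate] × 100. Values are mean ± standard error of triplicate analyses.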"}, "MC-38 [6]": {"tested_on": "MC-38", "test": "Number of toxic deaths/number of mice in a group of non tumored mice treated in parallel with the tumor-bearing mice and observed for 100 days at a dose 0.30 mg/kg; value given as 0/9", "assay_type": "functional, Mus musculus", "details": "dose 0.3 mg/kg", "how_it_was_run": "(§3)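 Non-tumored CDF1 mice were treated in parallel with colon 38 tumor-bearing mice: iv injections on days 1, 5 and 9, groups of nine. Deaths were counted over 100 days of observation and reported as toxic deaths / mice in group.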"}, "MC-38 [7]": {"tested_on": "MC-38", "test": "Activity against advanced carcinoma C38 tumor in CDF1 Mice at dose 1.20 mg/kg measured as % inhibition of tumor", "assay_type": "functional", "details": "Mus musculus"}, "P388 [8]": {"tested_on": "P388", "test": "Antitumor activity in P388/ADR (adriamycin resistant), in male BDF1 mice measured as optimal dose at dose 0.10-0.8 mg/kg"}, "MC-38 [9]": {"tested_on": "MC-38", "test": "Number of toxic deaths/number of mice in a group of non tumored mice treated in parallel with the tumor-bearing mice and observed for 100 days at a dose 0.60 mg/kg; value given as 0/9", "assay_type": "functional, Mus musculus", "details": "dose 0.6 mg/kg", "how_it_was_run": "as §3"}, "MC-38 [10]": {"tested_on": "MC-38", "test": "Number of toxic deaths/number of mice in a group of non tumored mice treated in parallel with the tumor-bearing mice and observed for 100 days at a dose 1. 20 mg/Kg; value given as 4/9", "assay_type": "toxicity, cell-based", "details": "mouse, in vivo, 2400 h", "how_it_was_run": "as §3"}, "MC-38 [11]": {"tested_on": "MC-38", "test": "Mean survival time of treated / untreated group x100. (number of over 100-day survivors/number of total mice in the group) at a dose 0.30 mg/kg", "assay_type": "functional, Mus musculus", "details": "dose 0.3 mg/kg", "how_it_was_run": "(§4)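 CDF1 mice were implanted sc on day 0 with colon 38 adenocarcinoma fragments (70 mg) and given iv drug on days 1, 5 and 9. %T/C = median survival of treated / untreated × 100. Number of mice surviving over 100 days / group total is given in parentheses.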"}, "Rattus norvegicus [12]": {"species_on_record": "Rattus norvegicus", "test": "The formation of adrenochrome from epinephrine in the absence of SOD(super oxide dismutase)", "assay_type": "functional", "how_it_was_run": "as §2"}, "MC-38 [13]": {"tested_on": "MC-38", "test": "Activity against advanced carcinoma C38 tumor in CDF1 Mice at dose 0.60 mg/kg measured as % inhibition of tumor", "assay_type": "functional", "details": "Mus musculus"}, "MC-38 [14]": {"tested_on": "MC-38", "test": "Mean survival time of treated / untreated group x100. (number of over 100-day survivors/number of total mice in the group) at a dose 0.15 mg/kg", "assay_type": "functional, Mus musculus", "how_it_was_run": "as §4"}, "MC-38 [15]": {"tested_on": "MC-38", "test": "Activity against advanced carcinoma C38 tumor in CDF1 Mice at dose 0.30 mg/kg measured as % inhibition of tumor", "assay_type": "functional", "details": "Mus musculus"}, "Rattus norvegicus [16]": {"species_on_record": "Rattus norvegicus", "test": "Stimulation of NADPH oxidation in the presence of rat liver microsomes", "assay_type": "functional", "how_it_was_run": "as §2"}, "MC-38 [17]": {"tested_on": "MC-38", "test": "Mean survival time of treated / untreated group x100. (number of over 100-day survivors/number of total mice in the group) at a dose 0.60 mg/kg", "assay_type": "functional, Mus musculus", "details": "dose 0.6 mg/kg", "how_it_was_run": "as §4"}, "MC-38 [18]": {"tested_on": "MC-38", "test": "Activity against advanced carcinoma C38 tumor in CDF1 Mice at dose 0.15 mg/kg measured as % inhibition of tumor", "assay_type": "functional", "details": "Mus musculus"}, "P388 [19]": {"tested_on": "P388", "test": "50% inhibition of incorporation precursor [14C]uridine into RNA P388 cell lines", "assay_type": "functional, cell-based", "details": "Mus musculus"}, "P388 [20]": {"tested_on": "P388", "test": "Antitumor activity in P388/S(AMD sensitive) in male BDF1 mice measured as optimal dose"}, "P388 (Mus musculus)": {"tested_on": "P388 (Mus musculus)", "test": "50% inhibition of incorporation of precursor [3H]thymidine into DNA P388 cell lines", "details": "P388, 2 h"}, "MC-38 [21]": {"tested_on": "MC-38", "test": "Mean survival time of treated / untreated group x100. (number of over 100-day survivors/number of total mice in the group) at a dose 1.20 mg/kg", "assay_type": "functional, Mus musculus", "details": "dose 1.2 mg/kg", "how_it_was_run": "as §4"}, "MC-38 [22]": {"tested_on": "MC-38", "test": "Number of toxic deaths/number of mice in a group of non tumored mice treated in parallel with the tumor-bearing mice and observed for 100 days at a dose 0.15 mg/kg; value given as 1/9", "assay_type": "toxicity, organism-based", "parameters": "dose 0.15 mg/kg", "details": "mouse, in vivo, 2400 h", "how_it_was_run": "as §3"}, "Rattus norvegicus [23]": {"species_on_record": "Rattus norvegicus", "test": "DNA-cleaving ability expressed as % of closed circular pBR322 DNA cleaved […] conc 50 uM", "assay_type": "functional", "how_it_was_run": "(§5)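 pBR322 DNA (200 μM nucleotides) in 10 mM Tris·HCl pH 7.8 and 50 mM NaCl, with 4 mM Na₂S₂O₄ and 100 μM FeCl₂. Incubated with drug for 1 h at 20 °C, kept air-saturated. Supercoiled and open-circular forms were separated by agarose gel electrophoresis, stained with ethidium bromide and quantitated by densitometry. % cleaved was calculated from the open- and closed-circular amounts.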"}, "Rattus norvegicus [24]": {"species_on_record": "Rattus norvegicus", "test": "DNA-cleaving ability expressed as % of closed circular pBR322 DNA cleaved at 100 uM conc 100 uM", "assay_type": "functional", "how_it_was_run": "as §5"}}, "data": [{"compound": "Cc1c2oc3c(C)c4oc(-c5ccccc5)nc4c(C(=O)N[C@@H]4C(=O)N[C@H](C(C)C)C(=O)N5CCC[C@H]5C(=O)N(C)CC(=O)N(C)[C@@H](C(C)C)C(=O)O[C@@H]4C)c3nc-2c(C(=O)N[C@@H]2C(=O)N[C@H](C(C)C)C(=O)N3CCC[C@H]3C(=O)N(C)CC(=O)N(C)[C@@H](C(C)C)C(=O)O[C@@H]2C)c(N)c1=O", "values": [{"measurement": "IC50", "setting": "HT-29 [1]", "result": 580, "unit": "nM"}, {"measurement": "MST", "setting": "B16 [2]", "result": 59}, {"measurement": "IC50", "setting": "HT-29 [3]", "result": 68, "unit": "nM"}, {"measurement": "ILS", "setting": "B16 [4]", "result": 103, "unit": "%"}, {"measurement": "Adrenochrome formation", "setting": "Rattus norvegicus [5]", "result": "Inhibited"}, {"measurement": "Toxic deaths", "setting": "MC-38 [6]", "result": 0}, {"measurement": "inhibition in vivo at 1.2 mg/kg", "setting": "MC-38 [7]", "result": 88, "unit": "%"}, {"measurement": "optimal dose", "setting": "P388 [8]", "result": 0.6, "unit": "mg/kg"}, {"measurement": "Toxic deaths", "setting": "MC-38 [9]", "result": 0}, {"measurement": "Toxic deaths", "setting": "MC-38 [10]", "result": 4}, {"measurement": "T/C", "setting": "MC-38 [11]", "result": 137, "unit": "%"}, {"measurement": "Adrenochrome formation", "setting": "Rattus norvegicus [12]", "result": "18.8 nM min-1 (mg of protein)-1"}, {"measurement": "inhibition in vivo at 0.6 mg/kg", "setting": "MC-38 [13]", "result": 83, "unit": "%"}, {"measurement": "T/C", "setting": "MC-38 [14]", "result": 103, "unit": "%"}, {"measurement": "inhibition in vivo at 0.3 mg/kg", "setting": "MC-38 [15]", "result": 70, "unit": "%"}, {"measurement": "NADPH oxidation (nM min-1 (mg of protein)-1)", "setting": "Rattus norvegicus [16]", "result": 65}, {"measurement": "T/C", "setting": "MC-38 [17]", "result": 170, "unit": "%"}, {"measurement": "inhibition in vivo at 0.15 mg/kg", "setting": "MC-38 [18]", "result": 29, "unit": "%"}, {"measurement": "IC50", "setting": "P388 [19]", "result": 70, "unit": "nM"}, {"measurement": "optimal dose", "setting": "P388 [20]", "result": 0.35, "unit": "mg/kg"}, {"measurement": "IC50", "setting": "P388 (Mus musculus)", "result": 780, "unit": "nM"}, {"measurement": "T/C", "setting": "MC-38 [21]", "result": 103, "unit": "%"}, {"measurement": "Toxic deaths", "setting": "MC-38 [22]", "result": 1}]}, {"compound": "BLEOMYCIN", "values": [{"measurement": "Activity", "setting": "Rattus norvegicus [23]", "result": 75, "unit": "%"}, {"measurement": "Activity", "setting": "Rattus norvegicus [24]", "result": "> 85", "unit": "%"}]}]}
